PDI turbidity: inhibitors of human PDI, primary screen, biochemical, turbidity, single point, plate reader. 0.052% of 350,000 active. PDI insulin aggregation turbidity, A650, 90 min. inhibition, % at 10 µM. Protein disulfide-isomerase (Homo sapiens), P07237;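 active = mean inhibition across replicates of 30% or more, whatever share of single replicates reach that level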
ARNT-TACC3 inh: disruptors of ARNT/TACC3 protein interaction, primary screen, biochemical, AlphaScreen, single concentration | Transforming acidic coiled-coil-containing protein 3 (Homo sapiens), Q9Y6A5 | AlphaScreen His-ARNT PAS-B/GST-TACC3 binding, luminescence; TACC3 fragment carries E629A point mutation | inhibition, % at 9.99 µM | 0.66% of 390,000 active;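 active = mean inhibition of replicates at least 50% and at least half of replicates each reaching 50%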;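 also: 0% = complete ARNT plus TACC3 wells and 100% = ARNT alone without TACC3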
AF4-AF9 inh: inhibitors of AF4 peptide binding to AF9, primary screen, biochemical, AlphaScreen, biotin-AF4 peptide, FLAG-AF9, single point; inhibition, % at 10 µM; 0.47% of 350,000 active; AID 651704, 2012;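 active = every replicate reaching a set inhibition limit, whatever the replicate mean, cut at about 25% in these data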;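 also: 0% = plate neutral control median and 100% = total signal loss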
FN deposit inh: inhibitors of fibronectin matrix deposition, primary screen, AH1F cells, Alexa488-fibronectin fluorescence, plate reader; AH1F fibroblasts, overnight; 0.086% of 350,000 active; inhibition, % at 12.6 µM;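 active = mean inhibition across replicates of 30% or more, regardless of how many single replicates reach that level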;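 also: positive control wells lacked labelled fibronectin entirely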
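Test system: AH1F fibroblast monolayer depositing Alexa488-labelled fibronectin into matrix. Input: 10000 cells per well. Technique: fluorescence, ex 485 nm, em 525 nm. Buffer or medium: DMEM plus 2% serum, read in PBS. Timing: 1 h cell adhesion before compound, then overnight fibronectin incubation. Compound: single dose, pinned. Read-out basis: inhibition from reduced deposited-fibronectin fluorescence.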
FGF22 binding: binders of human FGF22 protein, primary screen, FGF22 synaptogenesis inhibitor project, biophysical, thermal shift, single point. Fibroblast growth factor 22 (Homo sapiens), Q9HCT0. recombinant FGF22 thermal shift, SYPRO orange fluorescence; percent of sucrose octasulfate shift, DMSO zero. activity (Tm shift, normalised), % at 9.99 µM. 1.5% of 340,000 active. AID 651658, 2012;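 active = mean Tm shift, scaled 0 neutral to 100 positive control, at about 1.3% or above, every replicate too, limit read from the data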
ERp5 block: inhibitors of ERp5-driven insulin aggregation, primary screen, biochemical, turbidity, absorbance 650 nm, single point | AID 651711, 2012 | inhibition, % at 9.99 µM | 0.05% of 350,000 active | Protein disulfide-isomerase A6 (Homo sapiens), Q15084 | 90 min;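 active = mean replicate inhibition above about 25%, with every replicate also reaching it, limit read from the data, passing the limit was not always enough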
Target sequence (Q15084 whole entry, looked up): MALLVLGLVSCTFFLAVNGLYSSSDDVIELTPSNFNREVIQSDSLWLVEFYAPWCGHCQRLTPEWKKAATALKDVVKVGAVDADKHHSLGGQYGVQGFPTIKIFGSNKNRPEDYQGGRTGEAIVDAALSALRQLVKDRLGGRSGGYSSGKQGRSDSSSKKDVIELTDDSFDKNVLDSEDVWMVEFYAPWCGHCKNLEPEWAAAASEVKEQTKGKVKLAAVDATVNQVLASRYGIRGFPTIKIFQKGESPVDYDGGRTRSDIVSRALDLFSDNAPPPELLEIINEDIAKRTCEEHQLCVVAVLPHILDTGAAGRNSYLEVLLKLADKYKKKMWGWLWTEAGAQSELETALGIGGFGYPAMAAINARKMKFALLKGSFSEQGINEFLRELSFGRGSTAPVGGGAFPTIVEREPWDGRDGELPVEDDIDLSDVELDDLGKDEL
An asterisk follows results filed as active; ? = inconclusive; nt = no result shown; + = active, no number. The list is not random: actives were taken first. Their share in the collection is about 2.1%.

SMILES	PDI turbidity	ARNT-TACC3 inh	AF4-AF9 inh	FN deposit inh	FGF22 binding	ERp5 block
COc1cccc(NC(=O)C(=O)NCCCn2ccnc2)c1	-3	31	1	nt	43*	3
COc1ccc(-c2ccc(C(=O)O)c(=O)[nH]2)cc1	-6	20	-3	1	44*	3
CN=c1scc(-c2ccc(F)cc2)n1/N=C/c1ccc(O)c(O)c1	-7	23	59*	-2	0	7
CCCCc1cn(C[C@H](Cc2ccccc2)NC(=O)N[C@H](CO)CCc2oc(C(C)=O)c(C(=O)OC)c2C(=O)OC)nn1	nt	-1	-7	nt	1	2
CC(C)(C)c1ccc(C(=O)NCCCn2ccnc2)cc1	-3	+	1	-10	0	0
O=C(C[C@H]1CC[C@@H](NC(=O)CC2CC2)[C@@H](CO)O1)NCc1ccc(Cl)cc1	nt	-4	0	nt	0	2
CCOc1ccc(S(=O)(=O)Nc2ccc3c(c2)OCO3)c2cccnc12	9	9	nt	3	nt	nt
Cc1ccnc(N2CCC(C(=O)NNC(=O)COc3cccc4ccccc34)CC2)n1	-10	nt	0	6	43*	-3
C[C@@H]1CN([C@@H](C)CO)C(=O)Cc2cc(N(C)C)ccc2O[C@@H]1CN(C)Cc1ccc(-c2ccccc2)cc1	nt	12	42*	6	0	1
COc1ccc(NC(=O)N(C)C[C@H]2Oc3ccc(NS(=O)(=O)c4cccs4)cc3CC(=O)N([C@@H](C)CO)C[C@@H]2C)cc1	nt	-19	nt	4	0	nt
Oc1ccc(CN2CCCCC2)c2cccnc12	-4	80*	?	nt	0	-6
C[C@H](CO)N1C[C@H](C)[C@@H](CN(C)Cc2ccc(F)cc2)Oc2ncc(-c3ccncc3)cc2C1=O	nt	9	-1	5	0	8
Cn1cnc(S(=O)(=O)N[C@H]2C=C[C@@H](CC(=O)Nc3ccc(-c4ccccc4)cc3)O[C@H]2CO)c1	nt	8	1	-6	0	2
CCS(=O)(=O)c1ncc(Cl)c(C(=O)Nc2ccc(S(=O)(=O)N(C)c3ccccc3)cc2)n1	-2	6	1	67*	0	nt
COc1ccc(Cl)cc1-n1c(=S)sc2c(=O)[nH]c(SCC(=O)C(C)(C)C)nc21	-7	1	5	3	1	3
O=c1c(N2CCOCC2)coc2ccccc12	8	-10	-4	nt	0	-3
Cc1ccccc1S(=O)(=O)NCC[C@H]1CC[C@H](NC(=O)C2CC2)[C@H](CO)O1	nt	-20	1	-10	0	-7
COc1ccc(-n2c(SCC(N)=O)nc3sc4c(c3c2=O)CCC4)cc1	8	-18	-1	-18	43*	4
Fc1ccc(NC(=S)NCCN2CCOCC2)cc1	1	-17	-3	6	0	10
O=S1(=O)Nc2c(ccc3cccnc23)-c2ccccc21	-2	69*	nt	nt	nt	nt
Cc1cccc(S(=O)(=O)N2C[C@H](O)COC[C@@H]3O[C@@H](CC(=O)N4CCN(C)CC4)CC[C@H]32)c1	nt	3	-17	-5	0	-1
O=C(NCc1ccccn1)c1ccc(N2CCCC2)c([N+](=O)[O-])c1	13	nt	2	1	43*	1
COc1cccc(S(=O)(=O)N(C)C[C@H]2Oc3cc(C#CCC(C)C)ccc3S(=O)(=O)N([C@@H](C)CO)C[C@@H]2C)c1	nt	0	-2	-17	0	2
COc1ccc(NC(=O)N(C)C[C@@H]2OCCCC[C@@H](C)Oc3ccc(NC(=O)C4CCCCC4)cc3C(=O)N([C@@H](C)CO)C[C@H]2C)cc1	nt	0	-1	nt	0	-2
Clc1ccc(/C=N/Nc2ccccn2)cc1	7	nt	5	8	0	-1
O=C(c1ccncc1)N1CC(=O)N2[C@H](C1)[C@H](c1ccc(-c3cccnc3)cc1)[C@@H]2CO	nt	nt	-4	nt	nt	12
Cc1ccc(-n2[nH]c(C)c(/C=N/NC(=O)c3ccc(O)cc3O)c2=O)cc1	6	62*	nt	nt	nt	nt
